Here are results for one substance from article PMC5516171 (Clinical Pharmacology in Drug Development, 2016).

For series [1], the system named is rat peritoneal mast cells. The experiment in a line: In vitro mast cell degranulation, rat peritoneal mast cells. It counts as cell-based. In short, it runs like this: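 Freshly isolated rat peritoneal mast cells were resuspended in RPMI 1640 with 1% FBS. They were given increasing concentrations of the excipient peptide (up to 250 μg/mL), the siRNA drug substance (up to 1000 μg/mL), or both combined. Incubation was 37°C for 10 or 30 min. Supernatant histamine (nM ± SD) and chymase measured degranulation; LDH measured viability.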

Series [2] relates to human mast cell line HMC‐1. The experiment in a line: In vitro mast cell degranulation, human mast cell line HMC‐1. It counts as cell-based. To be noted: HMC‐1 cells, 37°C, 30 minutes; up to 250 μg/mL ARC‐EX1 and ARC‐520 API. A digest of the protocol:
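HMC‑1 human mast cells were cultured in Iscove's medium with 2% FBS. They were exposed to increasing concentrations, up to 250 μg/mL, of the excipient peptide, the siRNA drug substance, or both combined. The positive control was phorbol myristate acetate plus calcium ionophore A23187. Incubation was 37°C for 30 min. Supernatants were assayed for histamine and β‑hexosaminidase (degranulation) and for LDH (viability).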

Entries after “also recorded” stand apart in the source; their conditions may differ.

In the case of “ARC‐EX1: delivery excipient: masked, hepatocyte‐targeted L‐melittin‐derived peptide; masking group carboxydimethyl maleic anhydride N‐acetyl galactosamine (LIGAILKVLATGLPTLISWIKNKRKQ; CDM-NAG masking groups)”, the “Concentration at which maximum histamine release was observed” value in series [1] (10 and 30 minutes of incubation) is ≥ 10000 ng/mL. In addition, the “Mast cell degranulation and histamine release” value in series [1] (37°C, 10 or 30 minutes, up to 250 μg/mL ARC‐EX1 or 1000 μg/mL ARC‐520 API) is “major trigger; also recorded: induced mast cell degranulation and histamine release in a dose‐dependent manner”; in series [2] it was “major trigger”.
